# High-throughput results: PubChem BioAssay, several laboratories
# NF-kB neuron act – activators of NF-kB expression in neurons, primary screen, cell-based, HTS; human neuronal cells, NF-kB reporter expression; hits give high values; fold change at 12.5 µM; actives 1.6% (n = 190,000); in the data active means fold change above about 3.3
# APP 5'UTR act – activators of APP 5'UTR luciferase reporter, primary screen, SH-SY5Y cells. SH-SY5Y APP 5'UTR luciferase reporter, luminescence; zero percent = DMSO vehicle wells. activation, % at 2 µM. actives 1% (n = 190,000);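 active means activation above a set limit, based on mean plus 3 SD of controls, cut at about 140% in these data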
# STAT1 blocker – STAT1 signaling inhibitors, primary screen, cell-based, HTS, luciferase reporter; NIH 3T3 STAT1-luciferase reporter, IFN-gamma, luminescence; inhibition, % at 5.5 µM; actives 0.35% (n = 200,000);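 active means inhibition above a set limit, the mean inhibition across all tested compounds plus 3 SD, cut at about 34% in these data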;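 further: 0% = IFN-gamma with DMSO and 100% = IFN-gamma with 300 µM nifuroxazide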
# STAT3 act – IL-6 driven STAT3 reporter potentiators, primary screen, U3A cells, luciferase, luminescence, MLSCN library | IL-6 STAT3-luciferase reporter; 100% = signal with IL-6 EC80 alone | activation (% of control), % at 5.6 µM | actives 0.91% (n = 190,000) | AID 871, 2007;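 active means activation above the screen-wide mean of compound activation plus 3 SD, cut at about 130% in these data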;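 further: 0% = background luminescence of wells with medium and substrate only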
#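 system = STAT3-luciferase reporter U3A cells | reagent = IL-6 stimulus at 33 ng/mL final | timing = 1 h compound pre-exposure, 6 h IL-6 stimulation, 37 °C | measured by = luminescence | evaluation = % activation versus median of IL-6-stimulated wells | control set = IL-6-only wells as 100% reference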
# STAT3 blocker – IL-6 driven STAT3 reporter inhibitors, primary screen, U3A cells, luciferase, luminescence, MLSCN library. IL-6 STAT3-luciferase reporter; host cell line lacks STAT1. inhibition, % at 5.5 µM. actives 0.89% (n = 190,000). AID 862, 2007;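 active means inhibition above the mean inhibition across all screened compounds plus 3 SD, cut at about 44% in these data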;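 further: 0% = DMSO only wells and 100% = 100 µM nifuroxazide control wells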
# STAT1 act – STAT1 signaling activators, primary screen, cell-based, HTS, luciferase reporter; NIH 3T3 STAT1-luciferase reporter, IFN-gamma, luminescence; 100% = IFN-gamma alone, no compound; activation (% of control), % at 5.5 µM; actives 2.6% (n = 200,000); AID 932, 2007;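 active means activation above the screen-wide mean activation plus 3 SD, cut at about 130% in these data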;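 further: raw ratio to IFN-gamma control signal so 100% means no change and 0% no light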
# STAT1 act conf – STAT1 signaling activators, confirmation, cell-based, HTS, luciferase reporter; shares compounds with STAT1 act; NIH 3T3 STAT1-luciferase reporter, IFN-gamma potentiation, luminescence; 100% = IFN-gamma EC80 alone, no compound; activation (% of control), % at 5.7 µM; actives 97% (n = 1,200); AID 1262, 2008;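 active means activation above a set limit carried over from the earlier primary STAT1 screen, cut at about 140% in these data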;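 further: simple ratio to median IFN-gamma plus DMSO wells so 0% means no light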
# NFkB act – NF-kB reporter activators, TNF-alpha stimulated, counter-screen for STAT1 activator project, cell-based, HEK293T, luciferase luminescence. shares compounds with STAT1 act. 100% = TNF-alpha with vehicle only. activation (% of control), % at 5.7 µM. actives 43% (n = 1,200);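 active means activation above the mean of solvent-only control wells plus 3 SD, set per campaign, cut at about 130% in these data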;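 further: TNF-alpha given at a submaximal dose yielding about 80% of full reporter signal; values are well signal over median control so 100% means no change and 0% no light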
# STAT3 act STAT1c – STAT3 reporter activation by STAT1 hits, confirmation, counter-screen for STAT1 activator project, U3A cells, luciferase, luminescence. actives 46% (n = 1,200). activation (% of control), % at 5.7 µM. IL-6; cells lack STAT1; 100 = IL-6 alone, no compound effect. shares compounds with STAT1 act. AID 1316, 2008;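 active means activation above the solvent-only control well mean plus 3 SD, set per plate batch, cut at about 110% in these data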;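 further: 0% = no luminescence and 100% = median IL-6 plus DMSO wells; higher means more STAT3 reporter activation so hits are non-selective activators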
# * hit, by the source's call; nt = no result given. Only some compounds are listed: those with a hit (about 5.1% of all), similar ones and a draw of the others.
SMILES,NF-kB neuron act,APP 5'UTR act,STAT1 blocker,STAT3 act,STAT3 blocker,STAT1 act,STAT1 act conf,NFkB act,STAT3 act STAT1c
Cc1ccc(NCc2nc3ccccc3n2C)cc1,5.34*,175.3*,-57.7,126.6,-25.9,152.7*,183.2*,133.1,189.7*
CC1CCc2nc3sc4c(c3c(N)c2C1)CCCC4 (stereo not given),1.6,30.6,-23.7,93.7,15.1,121.6,nt,nt,nt
CCCCNC(=O)Nc1nnc(-c2ccc(OCC)cc2)o1,1.21,-0.2,5.8,95.7,9.4,94.6,nt,nt,nt
COC(=O)c1ccc(NC(=S)Nc2ccccn2)cc1,3.05,nt,-71.9,96.3,10.2,164.7*,189.6*,134.6*,100.3
Cc1ccc2nc(-c3ccc(NC(=O)c4ccco4)cc3)[nH]c2c1,2.79,113.3,-72.7,90.9,14.0,160.4*,187.1*,136.2*,104.9
CC(C)Oc1cccc(C(=O)Nc2ccc(Br)cc2F)c1,6.07*,139.2*,-69.5,76.2,30.6,162.1*,208.7*,118.9,91.0
CN(C(=O)CSC1=NC2C(N=N1)c1cc(Br)ccc1N2C)C1CCCCC1 (stereo not given),1.25,-2.9,-3.4,99.2,3.3,103.7,nt,nt,nt
O=C(O)CC1=C(Nc2ccccc2)C(=O)N(c2ccccc2)C1c1ccc(Br)cc1 (stereo not given),1.27,7.2,9.3,84.6,23.1,90.1,nt,nt,nt
CCC(OC(=O)CC1Sc2ccccc2NC1=O)C(=O)NCC1CCCO1 (stereo not given),0.95,2.8,4.9,102.5,1.4,95.5,nt,nt,nt
OCCOCCNc1ncnc2c1cnn2-c1ccc(Cl)cc1,4.61*,139.9*,-63.0,96.1,9.7,157.2*,224.7*,133.4*,116.4*
Brc1ccc(-c2cn3c(n2)SCC3)cc1,5.16*,157.2*,-69.4,77.5,28.1,166.0*,199.2*,136.8*,93.8
COc1cccc(-c2cn3nc4c(nc3n2)CCCC4)c1,3.56*,170.3*,-65.9,88.4,15.7,160.2*,191.1*,111.1,89.2
COC(=O)c1ccc(N2CCN(S(=O)(=O)c3ccc4ccccc4c3)CC2)c([N+](=O)[O-])c1,0.86,nt,13.8,89.0,19.0,87.6,nt,nt,nt
Cc1oc(-c2ccccc2Cl)nc1CN1CCCN(C(=O)c2ccco2)CC1,0.91,-15.3,4.2,108.2,-3.3,96.0,nt,nt,nt
O=C(Nc1sc2c(c1C(=O)O)CCCCC2)c1ccccc1,1.86,84.3,-32.0,99.7,3.7,127.4,nt,nt,nt
CCCC(=O)Nc1nc2ccc(C(=O)OCC)cc2s1,2.27,60.8,-29.7,107.4,0.1,126.9,nt,nt,nt
CC(C)CNC(=O)CC(c1ccccc1)c1ccccc1,0.95,21.8,1.4,99.1,11.3,97.1,nt,nt,nt
Cc1ccc2cc(CCNC(=O)c3ccco3)c(=O)[nH]c2c1C,3.87*,129.4,-63.9,104.3,-6.2,155.5*,200.9*,138.0*,121.4*
CCOC(=O)c1cnc2c(-c3ccccc3)cnn2c1C,7.26*,155.0*,-60.4,85.3,20.0,154.3*,198.1*,134.7*,102.5
Cc1cc(C)nc(SCc2csc(-c3ccccc3)n2)n1,4.45*,146.5*,-76.0,83.5,22.3,168.6*,187.3*,125.4,98.7
COc1ccc(N(/N=C2\Sc3ccccc3C2=O)C(C)=O)cc1,4.83*,172.0*,-54.8,100.3,5.5,151.3*,191.4*,123.0,110.3
COc1ccccc1/C=C/C=N/NC(=O)c1cnccn1,1.7,14.5,-21.6,92.0,11.6,118.0,nt,nt,nt
CCOC(=O)c1c(C)[nH]c(C)c1C(=O)COC(=O)CNC(=O)C1CCCCC1,1.07,-20.7,-3.9,107.3,-6.2,102.0,nt,nt,nt
O=C(NCc1ccco1)c1cnc2sccn2c1=O,0.99,-1.4,4.9,96.0,13.2,95.6,nt,nt,nt
N/C(=N\OC(=O)COc1ccc(Br)cc1Cl)c1ccncc1,4.4*,140.0*,-88.4,100.8,3.8,178.1*,192.6*,144.0*,118.3*
SMILES,NF-kB neuron act,APP 5'UTR act,STAT1 blocker,STAT3 act,STAT3 blocker,STAT1 act,STAT1 act conf,NFkB act,STAT3 act STAT1c
CCc1cc2c(=O)[nH]c(-c3ccccn3)nc2s1,0.97,33.7,-55.8,96.3,3.0,152.5*,188.7*,136.7*,103.7
O=C(N/N=C/c1ccc(Br)cc1)c1ccc(Br)o1,3.52*,65.2,-66.8,103.7,-1.5,158.6*,189.9*,137.0*,113.3*
Cc1ccc(C2=NN(S(C)(=O)=O)C(c3ccc4c(c3)OCO4)C2)cc1 (stereo not given),10.4*,139.4*,-124.6,109.0,-13.5,210.9*,256.5*,141.3*,140.0*
CCc1ccc(C2=NN(CCC(=O)NCc3cccs3)C(=O)CC2)cc1,1.03,-1.9,-5.4,108.5,-8.1,104.5,nt,nt,nt
CCCN1CCN(C(=O)c2cc(COc3ccc4ncccc4c3)on2)CC1,0.94,20.1,15.3,74.2,34.0,84.7,nt,nt,nt
N/C(=N\OC(=O)CCCOc1ccc(Cl)cc1Cl)c1ccccn1,1.04,-12.1,2.9,98.8,9.2,96.0,nt,nt,nt
O=C1c2ccccc2NC(c2ccc(O)cc2)N1/N=C/c1ccc(O)cc1 (stereo not given),1.63,12.2,-24.7,112.5,-18.0,121.9,nt,nt,nt
CN(C)c1ccc(C(=O)OCC(=O)c2cccs2)cc1,5.21*,102.7,-79.4,70.1,37.2,172.0*,214.7*,122.5,104.1
COc1cc(/C=C2/C(=O)c3cccc([N+](=O)[O-])c3C2=O)c(Br)cc1O,0.93,-6.8,0.0,107.6,-6.4,100.0,nt,nt,nt
C/C(=N/NC(=O)c1ccoc1C)c1cccc(NC(=O)C(F)(F)F)c1,1.65,52.2,-62.6,105.5,-6.1,155.7*,116.2,108.6,95.9
NC(=O)CSc1nc2ccccc2c(=O)n1Cc1ccco1,1,11.6,0.6,97.9,4.6,98.5,nt,nt,nt
N/C(=N\OC(=O)CCCCCN1C(=O)c2ccccc2C1=O)c1ccccc1,1.2,4.7,-15.1,107.0,2.0,110.4,nt,nt,nt
C/C(=C\C(=O)c1cccnc1)Nc1ccc(O)cc1,0.68,nt,-14.2,96.8,2.3,113.0,nt,nt,nt
Cc1ccc(-c2nnc(-c3ccccc3)o2)cc1Br,nt,42.8,-26.8,88.4,16.8,124.6,nt,nt,nt
CC(=O)NC12CC3CC(C1)CC(C(=O)OCC(=O)c1ccc4c(c1)OCCO4)(C3)C2,3.13,155.6*,-67.0,111.2,-8.6,161.4*,211.5*,125.4,123.6*
